The source of these data is article PMC9933477 (ACS Omega, 2023).

Molecules are shown by their SMILES. In brackets after ≈: the same amount, converted by molar mass.

The subject of one data set is U937 cells. As to the kind of experiment: U937 cells activated with LPS plus TNFα, RT-PCR of proinflammatory genes. Type of data set: cell-based, human. The conditions noted are these: 1 μM, 24 h, compared to cells exposed only to LPS plus TNFα.
The target in another data set is T1, GPBAR1 (Homo sapiens, UniProt Q8TDU6).
T1 sequence (Q8TDU6 1-330): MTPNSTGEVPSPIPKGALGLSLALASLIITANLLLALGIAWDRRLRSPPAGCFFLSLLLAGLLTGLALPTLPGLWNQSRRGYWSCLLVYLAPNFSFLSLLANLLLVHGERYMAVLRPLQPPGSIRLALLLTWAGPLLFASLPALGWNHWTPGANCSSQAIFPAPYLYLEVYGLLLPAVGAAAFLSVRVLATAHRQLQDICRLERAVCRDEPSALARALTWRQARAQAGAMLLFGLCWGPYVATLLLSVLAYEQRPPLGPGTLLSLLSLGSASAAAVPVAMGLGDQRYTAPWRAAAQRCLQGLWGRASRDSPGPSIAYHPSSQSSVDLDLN
As to the kind of experiment: Luciferase reporter assay. Type of data set: cell-based. The procedure, abridged: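 HEK-293T cells transfected with GPBAR1 carry a cAMP-responsive element (CRE) luciferase reporter. Single-point efficacy at 10 μM is scored against TLCA (10 μM) as 100%, as the mean of two experiments ± SD. EC50 comes from concentration-dependent CREB activation in the same transfected cells.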
(In general: In a reporter assay the amount or activity of a reporter protein is the signal.)

In another data set the target is T2, RORγt (Homo sapiens, UniProt P51449).
T2 sequence (P51449 251-518): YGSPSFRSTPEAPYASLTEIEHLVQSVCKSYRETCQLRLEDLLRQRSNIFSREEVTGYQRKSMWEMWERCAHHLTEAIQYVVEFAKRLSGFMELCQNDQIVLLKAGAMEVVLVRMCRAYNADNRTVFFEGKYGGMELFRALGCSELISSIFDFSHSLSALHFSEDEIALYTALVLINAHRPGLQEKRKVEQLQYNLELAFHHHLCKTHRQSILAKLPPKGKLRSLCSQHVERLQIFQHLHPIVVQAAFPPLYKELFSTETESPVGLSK
As to the kind of experiment: Cofactor peptide recruitment assay. Type of data set: biochemical. Summed up: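 Cell-free AlphaScreen measuring test compound interference with RORγt binding to SRC-1 coactivator peptide. […] Vehicle (DMSO) wells are set as 100% control and wells lacking protein as 0% control.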

A short description of data set [1]: Aqueous solubility measurement. Type of data set: physicochemical. The conditions noted are these: PBS pH 7.4, pH 7.4, aqueous buffer, kinetic from dmso stock.
The next data set has as its system TNBS-induced colitis. As to the kind of experiment: Mouse model of TNBS-induced colitis. To be noted: 10, 20 or 30 mg/kg/day by gavage. Type of data set: in vivo. Summed up:
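C57 male mice given TNBS to induce colitis, then vehicle or test compound at 10, 20 or 30 mg/kg/day by gavage, day 0 to day 4. Read-outs: body-weight change, CDAI, colon length, colon weight/length ratio, H&E of colon sections. Colon mRNA by RT-PCR normalised to Gapdh, Tbp and Actb. Mean ± SEM of 5–10 mice/group; p<0.05 vs TNBS or untreated.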

A short description of data set [2]: Metabolic stability in human liver microsomes. Type of data set: in vitro ADME. The conditions noted are these: pH 7.4.

A word on the EC50: it is the concentration that produces a half-maximal response. A higher EC50 goes with a less potent agent. Usually IC50 stands for the concentration needed to halve the response being measured. A lower IC50 goes with higher potency. For the molecule `C[C@H](CCCOc1ccc(C(=O)O)cc1)[C@H]1CC[C@H]2[C@@H]3CC=C4C[C@@H](O)CC[C@]4(C)[C@H]3CC[C@]12C` [Compound 3], the “Reduction in the expression of all measured genes (IL-1β, TNFα, IL-6, CD11c)” value in the data set on U937 cells was 30–50%. Moreover, at GPBAR1, the EC50 amounted to 220 nM. This molecule also returned an IC50 on RORγt of 1190 nM.
What is called solubility is the concentration that dissolves in the medium under given conditions. The low end stands for a poorly soluble substance, the high end for a readily soluble substance. Consider `C[C@H](CCCOc1ccc(C#N)cc1)[C@H]1CC[C@H]2[C@@H]3CC=C4C[C@@H](O)CC[C@]4(C)[C@H]3CC[C@]12C` [Compound 5], for which, in data set [1], the solubility at 24 h was found to be 10 µM (≈ 4.62 µg/mL). This counts as double-digit micromolar.
As usually defined, the microsomal CLint is a measure of how fast metabolising enzymes remove a compound, apart from limits set by blood flow. `C[C@H](CCCOc1cccc(CO)c1)[C@H]1CC[C@H]2[C@@H]3CC=C4C[C@@H](O)CC[C@]4(C)[C@H]3CC[C@]12C` [Compound 7] showed an EC50 on GPBAR1 of 5900 nM. For the same molecule, in the data set on TNBS-induced colitis (day 0 to day 4), the “Damage to the colon (macroscopic analysis and H&E histology)” value is “decreased the damage to the colon”; the “Severity of colitis (percentage of body weight, CDAI)” value is “relieved by 7 in a dose-dependent manner”. In addition, in the data set with TNBS-induced colitis (RT-PCR of colon), the “Colon expression of IL-10” value is given as “strong increase”; the “Colon expression of Rorc, IL-17A, and F” value is recorded as “decreased the expression”. Besides, the midpoint of inhibition against RORγt, the IC50, lay at 107 nM. In addition, the microsomal CLint at 1 µM in data set [2] was 7 µL/min/mg.
Regarding `C[C@H](CCCOc1ccc(C#N)cc1)[C@H]1CC[C@H]2[C@@H]3CC[C@@H]4C[C@H](O)CC[C@]4(C)[C@H]3CC[C@]12C` [Compound 17], the concentration in solution in data set [1] (solubility at 24 h) was 15 µM (≈ 6.96 µg/mL).
